Source: PubChem (The Scripps Research Institute Molecular Screening Center)
TCR CD3 inh – inhibitors of human TCR-CD3 interaction, primary screen, biochemical, fluorescence, TAMRA-labeled TCR probe; actives 0.37% (n = 360,000); AID 651800, 2012; inhibition, % at 9.4 µM; in the data active = inhibition above about 19%;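 also: recombinant mutant TCR 2C K166C tagged with TAMRA read by polarization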
PRMT1 FP inh – PRMT1 methyltransferase inhibitors, primary screen, biochemical, fluorescence polarization. Protein arginine N-methyltransferase 1 (Homo sapiens), Q99873. recombinant PRMT1, activity-based probe fluorescence polarization. inhibition, % at 2.79 µM. actives 1.3% (n = 370,000). AID 652257, 2013;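 active = inhibition above about 21% made by adding two undisclosed values, limit read from the data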
HTRA1 inhibitor – HTRA1 serine protease inhibitors, primary screen, biochemical, fluorescence polarization, HTS; recombinant HTRA1, FP-rhodamine activity-based probe; inhibition, % at 5.96 µM; actives 0.5% (n = 340,000); AID 504803, 2011; in the data active = inhibition above about 36%
rCAG binder – binders of r(CAG) RNA repeats, primary screen, biochemical, fluorescence. r(CAG) RNA repeat, TO-PRO-1 dye displacement fluorescence. inhibition, % at 3 µM. actives 1.3% (n = 370,000). AID 651821, 2012;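 active = inhibition above the plate cutoff, the mean of all test compounds on that plate plus 3 SD, cut at about 35% in these data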;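 also: higher means more dye released from RNA so lower well fluorescence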
mABHD4 FP – ABHD4 inhibitors, primary screen, biochemical, fluorescence polarization, mouse | purified mABHD4, FP-Rh probe fluorescence polarization | inhibition, % at 8.92 µM | actives 0.54% (n = 370,000) | AID 720543, 2013;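 active = inhibition exceeding the mean over every tested compound plus 3 SD, cut at about 30% in these data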
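Doses – 8.92 µM, single dose · Material – wild-type mouse ABHD4 protein · Replication – single well per compound (singlicate) · Measure – percent inhibition of probe binding, normalized to plate controls · Schedule – 45 min compound pre-incubation plus 60 min probe step, 25 °C · Detection – fluorescence polarization with parallel and perpendicular emission, 525/598 nm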
SIAE primary – human SIAE inhibitors, primary screen, biochemical, fluorescence polarization, FP-Rh probe, 1536-well HTS; inhibition, % at 9.66 µM; actives 0.69% (n = 370,000); SIAE FP-Rh probe binding; Sialate O-acetylesterase (Homo sapiens), Q9HAT2;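 active = inhibition above a cutoff: mean of compounds within the control limits plus 3 SD of those, cut at about 17% in these data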
Target sequence (Q9HAT2 whole entry, looked up): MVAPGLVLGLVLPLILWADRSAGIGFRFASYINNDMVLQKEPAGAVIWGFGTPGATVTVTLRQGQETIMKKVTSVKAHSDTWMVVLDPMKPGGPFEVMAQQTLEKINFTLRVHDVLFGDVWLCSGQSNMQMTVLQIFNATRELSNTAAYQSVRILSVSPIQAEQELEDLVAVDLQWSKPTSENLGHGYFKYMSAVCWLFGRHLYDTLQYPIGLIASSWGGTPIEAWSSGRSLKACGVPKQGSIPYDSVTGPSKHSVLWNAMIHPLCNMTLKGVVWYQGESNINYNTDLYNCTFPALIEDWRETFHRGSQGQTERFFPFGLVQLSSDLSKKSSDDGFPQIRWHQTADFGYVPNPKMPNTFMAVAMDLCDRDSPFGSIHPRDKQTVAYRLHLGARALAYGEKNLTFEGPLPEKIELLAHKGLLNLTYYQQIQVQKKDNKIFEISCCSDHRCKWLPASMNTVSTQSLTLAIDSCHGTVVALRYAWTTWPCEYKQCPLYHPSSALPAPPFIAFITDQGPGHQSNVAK
rCAG binder conf – small molecules binding CAG repeat RNA – biochemical, fluorescence, confirmation. actives 70% (n = 4,300). r(CAG) RNA repeat, TO-PRO-1 dye displacement fluorescence. shares compounds with rCAG binder. inhibition, % at 3 µM;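 active = inhibition above a per-plate cutoff, the mean inhibition of sample wells plus 3 SD, cut at about 35% in these data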;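 also: loss of TO-PRO-1 fluorescence as compound displaces dye from 1x1 AA loop RNA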
dCAG dye counter – displacement of TO-PRO-1 from CAG DNA duplex, counter-screen for rCAG RNA repeat binder project, biochemical, fluorescence, TO-PRO-1 dye, d(CAG) DNA oligo; actives 94% (n = 4,300); AID 652068, 2013; d(CAG) DNA oligo TO-PRO-1 dye displacement; shares compounds with rCAG binder; inhibition, % at 3 µM;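 active = inhibition above its plate's cutoff, the mean test-well inhibition plus 3 SD, cut at about 4.8% in these data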;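 also: hits displace the dye from DNA and so lower well fluorescence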
PRMT1 confirm – PRMT1 methyltransferase inhibitors, confirmation, biochemical, fluorescence polarization, triplicate. inhibition, % at 2.79 µM. actives 42% (n = 3,300). AID 687036, 2013. recombinant His-PRMT1, activity-based probe fluorescence polarization. shares compounds with PRMT1 FP inh;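 active = mean inhibition across replicates above the hit cutoff derived for the earlier primary screen, cut at about 22% in these data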
mABHD4 conf – ABHD4 inhibitors, retest, confirmation, biochemical, fluorescence polarization, mouse; shares compounds with mABHD4 FP; actives 55% (n = 1,800); inhibition, % at 8.92 µM; purified mABHD4, FP-Rh probe fluorescence polarization;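 active = mean inhibition across replicates above the hit cutoff set in the primary screen, cut at about 30% in these data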
A number is an active result; – = inactive; · = no result shown. This is a sample that favours compounds with a hit; in the whole collection about 3.5% have one here.

SMILES	TCR CD3 inh	PRMT1 FP inh	HTRA1 inhibitor	rCAG binder	mABHD4 FP	SIAE primary	PRMT1 confirm	others
c1coc(CN2Cc3ccccc3-n3nncc3C2)c1	–	–	–	–	–	–	·
Cn1cccc1/C=C1/C(=O)NC(=S)N(Cc2ccc(F)cc2)C1=O	–	27	45	74	49	–	65	rCAG binder conf=51;dCAG dye counter=30;mABHD4 conf=57
COC(=O)C1C(c2ccccc2)CC2CCC1N2C (stereo unspecified)	–	–	·	–	–	–	·
CNC(=O)CSP(=S)(OC)OC	–	32	–	–	–	–	29
CN1C(=O)NC(=O)/C(=C/c2ccc(C(=O)O)cc2)C1=O	–	31	–	–	–	–	–
C=CC1C[N+]2(C)CCC1CC2C(O)c1ccnc2ccccc12 (stereo unspecified)	–	–	·	–	–	–	·
CCOC(=O)[C@]12Cc3cc(OC)ccc3[C@H]1N(C1CCCCC1)C(=O)c1ccccc12	–	–	·	–	–	–	·
O=C(O)c1cccc2c1NC(c1cccc([N+](=O)[O-])c1)C1CC(Sc3ccccc3[N+](=O)[O-])C(Cl)C21 (stereo unspecified)	–	23	–	76	30	–	·	rCAG binder conf=92;dCAG dye counter=74;mABHD4 conf=55
COc1cc(/C=C2/C(=O)NC(=O)N(c3ccc(C)cc3)C2=O)cc(OC)c1OC	–	–	–	–	–	–	·
O=c1[nH]c2cc(Cl)ccc2n1C1CCN(Cc2ccc(-c3nc4ccccc4nc3-c3ccccc3)cc2)CC1	–	–	·	–	–	–	·
CCOC(=O)CNC(=O)CSP(=S)(OCC)OCC	–	–	–	–	–	–	·
C=CCNC(=S)/N=C/c1c(O)[nH]c(=O)[nH]c1=O	–	–	–	–	–	–	·
CCOC(=O)[C@]12Cc3ccccc3[C@H]1N(CCC(=O)OC)C(=O)c1cc(OC)ccc12	–	–	·	–	–	–	·
CCOC(=O)N(c1ccccc1)P1(=S)OCCO1	–	–	–	–	–	–	·
C=CCNC(=O)c1c(N)n(Cc2ccco2)c2nc3ccccc3nc12	–	25	–	–	–	–	–
COc1ccc(N2C(=O)/C(=C/c3ccc(OC)c(OC)c3)C(=O)NC2=S)cc1	–	41	–	–	–	–	49
CCOC(=O)c1ccccc1C(=O)OCC	–	–	–	–	–	–	·
O=C(O)Cn1cc(/C=C2\C(=O)NC(=O)N(Cc3ccco3)C2=O)c2ccccc21	–	27	–	45	–	–	–	rCAG binder conf=62;dCAG dye counter=23
N#Cc1c(/N=C/C2C(=O)NC(=S)NC2=O)sc2c1CCCC2	–	26	–	–	–	–	–
NS(=O)(=O)c1ccc(-c2ccc(C=C3C(=O)NC(=S)NC3=O)o2)cc1	–	47	·	–	–	–	68
COc1cccc(C(=O)NCCN2CCC3(CC2)C(=O)NCN3c2ccccc2)c1	–	–	·	–	–	–	·
Cn1cnc([N+](=O)[O-])c1Sc1ccc([N+](=O)[O-])cc1	–	48	–	–	–	–	–
CCOC(=O)c1cc(C)sc1/N=C/C1C(=O)NC(=S)NC1=O	–	86	–	–	–	–	–
CN1C(=O)C(=Cc2ccc(N3CCCCCC3)o2)C(=O)N(C)C1=S	–	–	–	–	–	–	·
CC(C)(C)c1cc(O)ccc1O	–	–	·	–	–	–	·
SMILES	TCR CD3 inh	PRMT1 FP inh	HTRA1 inhibitor	rCAG binder	mABHD4 FP	SIAE primary	PRMT1 confirm	others
O=C1NC(=S)SC1=Cc1ccc(N(CCCl)CCCl)cc1	–	–	–	–	–	–	·
COc1ccc(/C=N/N=C(/N)N[N+](=O)[O-])c(OC)c1	–	–	–	–	–	–	·
COC(=O)COc1ccc(/C=C2\C(=O)NC(=S)N(c3ccc(C)cc3)C2=O)cc1OC	–	32	–	–	–	–	27
NC(=S)/N=C/c1c(O)[nH]c(=O)[nH]c1=O	–	34	–	–	–	–	–
Cc1cccc(N2C(=O)NC(=O)/C(=C\c3cc(C)n(-c4sc5c(c4C#N)CCCC5)c3C)C2=O)c1C	–	–	–	–	–	–	·
CN(C)C(=S)SSC(=S)N(C)C	–	87	–	–	–	–	102
COc1cc(N2CCOCC2)ccc1/C=C1\C(=O)NC(=O)N(C2CCCCC2)C1=O	–	26	–	–	–	–	–
COCCNC(=O)c1c(N)n(Cc2ccco2)c2nc3ccccc3nc12	–	–	–	–	–	–	·
S=P(c1ccccc1)(c1ccccc1)c1c[n+](Cc2ccccc2)c2ccccn12	·	–	·	·	–	–	·
Cc1ccc(N2C(=O)NC(=O)/C(=C/c3ccoc3)C2=O)cc1	–	–	–	–	–	–	·
O=C(O)c1ccccc1-c1ccc(C=C2C(=O)N(c3ccccc3)C(=S)N(c3ccccc3)C2=O)o1	–	39	–	57	–	–	59	rCAG binder conf=61;dCAG dye counter=26
COC(=O)N(c1ccccc1)P1(=S)OCCO1	–	30	–	–	–	–	44
O=C1NCN(c2ccccc2)C12CCN(C(c1nnnn1C1CCCCC1)C1CC1)CC2 (stereo unspecified)	–	–	·	–	–	–	·
N/C(=N\N=C/c1ccc(-c2ccc(O)c(C(=O)O)c2)o1)N[N+](=O)[O-]	–	33	–	58	35	–	·	rCAG binder conf=67;dCAG dye counter=28;mABHD4 conf=42
COc1ccc2nc(-c3ccc(CN4CCC(n5c(=O)[nH]c6cc(Cl)ccc65)CC4)cc3)c(-c3ccccc3)nc2c1	–	–	·	–	–	–	·
C=C1C(=O)OC2CC3(C)OC3C3OC3C3=CC(OC3=O)C12 (stereo unspecified)	–	44	·	–	–	–	40
Cc1ccc(OP2(=O)Nc3cc(C)c(C)cc3S2)cc1 (stereo unspecified)	–	67	–	–	–	–	60
